{"data": "Measurements pooled from the literature", "target": "Cyclin-dependent kinase 15 (CDK15, Homo sapiens, UniProt Q96Q40)", "note": "Lines come from different studies, so protocols differ."}
{"SMILES": "CN(CCCC(F)(F)F)c1nccc(-c2cnn3ncccc23)n1", "test": "binding", "setting": "1 µM", "remaining binding [%]": 100}
{"SMILES": "O=C(c1ccc(Nc2ncc(Cl)c(-c3cc4ccccc4s3)n2)cc1)N1CCC(N2CCCC2)CC1", "test": "binding, competition with immobilised ligand", "setting": "1 µM", "remaining binding [%]": 70}
{"SMILES": "C[C@H]1CCN(c2nccc(-c3cnn4ncccc34)n2)C1", "test": "binding", "setting": "1 µM", "remaining binding [%]": 56}
{"SMILES": "O=C(c1ccc(Nc2ncc(Cl)c(-c3ccc(Cl)s3)n2)cc1)N1CCC(N2CCCC2)CC1", "test": "binding, competition with immobilised ligand", "setting": "1 µM", "remaining binding [%]": 43}
{"SMILES": "N[C@H]1CCN(c2nccc(-c3cnn4ncccc34)n2)C1", "test": "binding", "setting": "1 µM", "remaining binding [%]": 100}
{"SMILES": "FC(F)(F)Oc1cccc(-c2cnc3ccc(-c4ccncc4)nn23)c1", "test": "cell-free assay, competition with immobilised ligand", "setting": "5 µM", "remaining binding [%]": 63}
{"SMILES": "CC1CCCN1c1nccc(-c2cnn3ncccc23)n1 (stereo not shown)", "test": "binding", "setting": "1 µM", "remaining binding [%]": 100}
{"SMILES": "c1cncc(-c2cccc(Nc3nccc(NC4CCCCC4)n3)c2)c1", "test": "binding, competition with immobilised ligand", "setting": "10 µM", "remaining binding [%]": 76}
{"SMILES": "COc1cccc(CNC(=O)c2nc3scc(COCc4ccc(C(=O)O)cc4)c3c(=O)[nH]2)c1", "test": "cell-free assay, competition with immobilised ligand", "setting": "1 µM", "remaining binding [%]": 97.6}
{"SMILES": "CN(c1nccc(-c2cnn3ncccc23)n1)C1CC1", "test": "binding", "setting": "1 µM", "remaining binding [%]": 100}
{"SMILES": "Cn1nc(C(=O)NCc2ccc(C(=O)O)cc2)cc1-c1ccc2[nH]ccc2c1", "test": "cell-free assay, competition with immobilised ligand", "setting": "0.1 µM", "remaining binding [%]": 95}
{"SMILES": "CN(C)c1nccc(-c2cnn3ncccc23)n1", "test": "binding", "setting": "1 µM", "remaining binding [%]": 100}
{"SMILES": "CS(=O)(=O)c1cc(C2(NC(=O)c3cncc4c3cnn4-c3ccc(F)cc3)CC2)ccn1", "test": "cell-free assay, competition with immobilised ligand", "setting": "1 µM", "remaining binding [%]": 100}
{"SMILES": "C[C@@H](c1ccc(-n2cnc3c(N)ncnc32)cc1)N1CCc2nn(C)c(Cc3ccccc3)c2C1=O", "test": "binding, competition with immobilised ligand", "setting": "0.1 µM", "remaining binding [%]": 86}
{"SMILES": "COc1cnc(Nc2cccc(S(N)(=O)=O)c2)nc1N1CCN(c2ccccc2)C(=O)C1", "test": "binding, competition with immobilised ligand", "setting": "1 µM", "remaining binding [%]": 100}
{"SMILES": "F[C@@H]1CCN(c2nccc(-c3cnn4ncccc34)n2)C1", "test": "binding", "setting": "1 µM", "remaining binding [%]": 100}
{"SMILES": "Cc1nc(Cc2cccc(C(F)(F)F)c2)sc1-c1ccc(C(N)=O)nc1", "test": "cell-free assay, competition with immobilised ligand", "setting": "1 µM", "remaining binding [%]": 86}
{"SMILES": "C=CC(=O)N1CCC(C(=O)NCC(=O)N2CCN(c3nc(-c4cnc(N)nc4C(F)F)nc(N4CCOCC4)n3)CC2)CC1", "test": "binding, competition with immobilised ligand", "setting": "1 µM", "remaining binding [%]": 100}
{"SMILES": "O=S(=O)(NC1CCC(c2cc(F)ccc2F)(S(=O)(=O)c2ccc(Cl)cc2)CC1)C(F)(F)F (stereo not shown)", "test": "cell-free assay, competition with immobilised ligand", "setting": "1 µM", "remaining binding [%]": 100}
{"SMILES": "O=C(c1ccc(Nc2nccc(-c3cc4ccccc4s3)n2)cc1)N1CCC(N2CCCC2)CC1", "test": "binding, competition with immobilised ligand", "setting": "1 µM", "remaining binding [%]": 100}
{"SMILES": "O=C(O)c1cc(-c2ccc(C3CCNCC3)cc2)c2ccc(-c3ccc(C(F)(F)F)cc3)cc2c1", "test": "cell-free assay, competition with immobilised ligand", "setting": "1 µM", "remaining binding [%]": 96}
{"SMILES": "O=C(NCC1CCOCC1)c1n[nH]cc1NC(=O)c1c(F)cccc1F", "test": "binding, competition with immobilised ligand", "setting": "1 µM", "remaining binding [%]": 82}
